PLCg1 inh – inhibitors of human phospholipase C gamma1. purified PLC-gamma1, fluorogenic substrate, fluorescence. inhibition, % at 12.2 µM. 0.84% of 370,000 active. P19174; in the data active = inhibition above about 9.5%
Target sequence (P19174 whole entry, looked up): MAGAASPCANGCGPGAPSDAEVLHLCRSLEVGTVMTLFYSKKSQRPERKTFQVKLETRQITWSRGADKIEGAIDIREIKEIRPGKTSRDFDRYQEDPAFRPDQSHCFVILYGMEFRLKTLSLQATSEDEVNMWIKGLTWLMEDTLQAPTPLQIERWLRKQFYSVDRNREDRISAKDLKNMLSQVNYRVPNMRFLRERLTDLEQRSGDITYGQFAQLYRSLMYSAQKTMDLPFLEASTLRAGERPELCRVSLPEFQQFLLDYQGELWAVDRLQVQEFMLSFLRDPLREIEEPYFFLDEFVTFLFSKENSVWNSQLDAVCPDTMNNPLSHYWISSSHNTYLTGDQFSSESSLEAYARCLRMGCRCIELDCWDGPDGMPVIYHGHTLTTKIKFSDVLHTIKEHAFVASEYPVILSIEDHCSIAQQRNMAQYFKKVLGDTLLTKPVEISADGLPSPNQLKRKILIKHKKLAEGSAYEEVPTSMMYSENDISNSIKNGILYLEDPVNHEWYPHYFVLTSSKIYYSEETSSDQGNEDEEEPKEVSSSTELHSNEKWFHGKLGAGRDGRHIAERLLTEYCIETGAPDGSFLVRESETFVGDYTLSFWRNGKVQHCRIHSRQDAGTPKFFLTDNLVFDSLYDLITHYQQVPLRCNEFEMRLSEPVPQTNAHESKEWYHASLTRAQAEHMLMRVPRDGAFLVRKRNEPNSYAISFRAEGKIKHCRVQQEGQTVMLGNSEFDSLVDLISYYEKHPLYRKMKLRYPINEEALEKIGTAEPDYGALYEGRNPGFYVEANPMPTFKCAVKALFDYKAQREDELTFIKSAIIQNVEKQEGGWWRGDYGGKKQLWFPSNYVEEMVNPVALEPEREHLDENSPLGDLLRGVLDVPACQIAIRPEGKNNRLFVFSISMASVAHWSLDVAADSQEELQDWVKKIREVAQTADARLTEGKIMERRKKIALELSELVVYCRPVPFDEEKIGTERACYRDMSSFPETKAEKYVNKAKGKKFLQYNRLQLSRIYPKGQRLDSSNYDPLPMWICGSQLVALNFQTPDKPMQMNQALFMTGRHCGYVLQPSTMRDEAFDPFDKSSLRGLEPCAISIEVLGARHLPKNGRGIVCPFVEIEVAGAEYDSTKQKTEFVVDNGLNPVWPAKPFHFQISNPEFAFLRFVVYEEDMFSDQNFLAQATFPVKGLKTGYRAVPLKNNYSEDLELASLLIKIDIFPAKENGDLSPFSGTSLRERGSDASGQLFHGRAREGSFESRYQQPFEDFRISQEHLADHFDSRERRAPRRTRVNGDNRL
DDE Tn6 FP inh – inhibitors of Tn6 peptide binding to human fibrin DD(E). P02675. Fibrin DD(E) TRITC-Tn6 fluorescence polarization displacement. inhibition, % at 8.3 µM. 0.21% of 370,000 active. AID 720509;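 active = inhibition above a per-campaign cutoff: mean of compounds within control limits plus 3 SD, cut at about 15% in these data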
ADAM10 inh – inhibits human ADAM10; inhibition, % at 7 µM; 0.62% of 370,000 active; recombinant ADAM10, EDANS/DABCYL FRET peptide cleavage, 3 h;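 active = inhibition above a per-campaign cutoff equal to the mean of compounds falling between control-based bounds plus 3 SD, cut at about 20% in these data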
PLC-beta3 inh – PLC-beta3 (human) inhibition, primary screen | Purified PLC-beta3, fluorogenic substrate, fluorescence | inhibition, % at 12.2 µM | 0.18% of 370,000 active | AID 720704
Tn7 DDE FP – inhibitors of Tn7 peptide binding to human fibrin DD(E); P02675; FP displacement of FITC-Tn7 peptide from fibrin DD(E); 0% = median of compound wells per plate; inhibition, % at 8.3 µM; 0.13% of 370,000 active;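 active = inhibition above the mean of compounds falling within the control limits plus 3 SD of them, cut at about 14% in these data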
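Assay system: Human clot-derived fibrin DD(E) complex | Buffer or medium: Tris/NaCl/CaCl2 buffer, pH 7.8 | Repeats: One replicate per compound | Benchmarks: Aha-Tn7 high control | Measure: % inhibition scaled between sample-field median and high-control FP | Schedule: 10 min plus 3 h, room temperature | Signal: Fluorescence polarization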
ADAM17 inh – ADAM17 inhibition, QFRET primary screen | P78536 | recombinant ADAM17, EDANS/DABCYL FRET peptide cleavage | inhibition, % at 6.95 µM | 0.83% of 370,000 active | AID 720648;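 active = inhibition above the mean of compounds lying between control limits plus 3 SD, set per campaign, cut at about 8.5% in these data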
PLCg1 ctr – inhibits human PLC-gamma1 in PLC-beta3 counter-screen. shares compounds with PLCg1 inh. 3.1% of 3,300 active. AID 743258. inhibition, % at 12.3 µM. purified PLC-gamma1, fluorogenic substrate, fluorescence; in the data active = inhibition above about 9.5%
PLCbeta3 conf – confirmation of human PLC-beta3 inhibitors; shares compounds with PLCg1 inh; 1% of 3,300 active; inhibition, % at 12.3 µM; AID 743261; purified PLC-beta3, fluorogenic substrate fluorescence
A number is an active result; - = inactive; . = no result shown. Rows were chosen to be rich in hits. Some 2.3% of all compounds tested hit in one or more screens of this group. Cut-off read from the data, not from the text of the source, unless noted: active = inhibition above about 11%; inactive = the rest.

SMILES	PLCg1 inh	DDE Tn6 FP inh	ADAM10 inh	PLC-beta3 inh	Tn7 DDE FP	ADAM17 inh	PLCg1 ctr	PLCbeta3 conf
CCn1c(=O)n2n(c1=O)[C@H]1C[N+](Cc3ccc4c(c3)OCO4)=C(N)NC1=C(C)C2	-	-	-	-	-	-	.	.
COc1ccc(C2C(C(=O)Nc3ccc(F)cc3)CCC(=O)N2c2ccc(OC)cc2)cc1 (centres undefined)	-	-	-	-	-	-	.	.
COc1ccc(-c2cc(-c3nnc4sc(Cc5cccs5)nn34)[nH]n2)cc1	-	-	-	-	-	-	.	.
CN(Cc1ccccc1)S(=O)(=O)c1cccc(C(=O)OCc2ccccc2)c1	-	-	-	-	-	-	.	.
COc1ccc(N(C)C(=O)CCS(=O)(=O)c2cccc3nonc23)cc1	-	-	-	11.4	-	-	-	-
COc1ccc(S(=O)(=O)NCC(=O)NCc2cc(=O)n(C)c(=O)n2C)cc1C	9.9	-	-	-	-	-	-	-
CC(C)(C)C(=O)OC12CCCN(C1)/C(=C/c1ccc(Cl)cc1)C2 (centres undefined)	-	-	-	-	-	-	.	.
COc1ccc(S[C@]2(C(=O)N(C)C)CC(=O)N(c3ccccc3)[C@@H]2c2ccc(OC)cc2)cc1	-	-	-	-	-	-	.	.
CCn1nc(C(=O)O)c(=O)c2cc3c(cc21)OCO3	10	-	-	-	-	-	-	-
COc1ccc(C)cc1S(=O)(=O)N1CCN(S(=O)(=O)c2cc(C)ccc2OC)CC1	-	-	-	-	-	-	.	.
CN1C(=O)[C@@]2(O[C@H]3[C@H]4C=C[C@@H]([C@H]5C(=O)N(Cc6ccccc6)C(=O)[C@@H]45)N3C3=C2C(=O)CC3)c2ccccc21	-	-	-	14.0	-	-	-	-
COc1ccc(S(=O)(=O)n2nc(-c3ccc(Cl)cc3)cc2N)cc1OC	-	-	-	-	-	-	.	.
COc1ccc2[nH]cc(C(C)c3ccccc3O)c2c1 (centres undefined)	-	-	-	-	-	-	.	.
COc1ccc(NC(=O)c2cc(C3CCCCN3C(=O)c3cc(F)ccc3C)on2)c(C)c1 (centres undefined)	9.7	-	-	-	-	-	-	-
Oc1ccc(Oc2ccccc2F)c2cccnc12	-	-	-	-	-	-	.	.
C(=N\NC1=Nc2cccc3cccc1c23)/c1ccccc1	-	-	-	-	-	-	.	.
COC(=O)c1cn(C)c2ccc(S(=O)(=O)N(C)C3CCCCC3)cc2c1=O	11	-	-	-	-	-	-	-
Cc1cccc(Nc2nnc(SCC(=O)Nc3ccc(C(=O)O)cc3)s2)c1	9.8	-	-	-	-	-	-	-
COC(=O)c1cc(-c2ccc(C)cc2)n[nH]1	10	-	-	-	-	-	-	-
Cc1ccc(C(=O)NC2CCCC2)s1	10	-	-	-	-	-	-	-
CNC[C@@H](Cc1ccccc1)NC[C@@H](CC1CCCCC1)NCCCc1ccccc1	13	-	-	-	-	-	-	-
O=S1(=O)C[C@@H](N2CC[C@@H](O)C2)[C@H](COCc2ccccc2)N1	10	-	-	-	-	-	-	-
COc1cc(C(=O)N2CCCCC2c2cc(C(=O)NC(C)C)no2)cc(OC)c1C (centres undefined)	13	-	-	-	-	-	-	-
CCOc1ccc(Cc2nc(C)c(CC(=O)N3CCOCC3)c(=O)[nH]2)cc1	10.5	-	-	-	-	-	-	-
CCOC(=O)C1CCN(C(=O)c2cc(C)n(C(C)(C)C)n2)CC1	10.6	-	-	-	-	-	-	-
SMILES	PLCg1 inh	DDE Tn6 FP inh	ADAM10 inh	PLC-beta3 inh	Tn7 DDE FP	ADAM17 inh	PLCg1 ctr	PLCbeta3 conf
O=C(COC(=O)CC12CC3CC(CC(Br)(C3)C1)C2)NC(=O)NCc1ccco1	11	-	-	-	-	-	-	-
O=C(/C=C/c1cccs1)Nc1ccc([N+](=O)[O-])cc1	12	-	-	-	-	-	-	-
O=C(O)C1C(c2ccccc2)C(C(=O)N2CCOCC2)C1c1ccccc1 (centres undefined)	-	-	-	-	-	-	.	.
CC(=O)c1cc(-c2ccc(-c3ccccc3)c(F)c2)c(=O)n2c1CCC2	-	-	-	-	-	-	.	.
CC1(C)CC(NC(=O)c2ccncc2)CC(C)(C)N1O	11	-	-	-	-	-	-	-
CCCC(=O)Nc1ccc2oc(-c3cncc(Br)c3)nc2c1	-	-	-	-	-	-	.	.
O=c1c2cc3cc(Cl)ccc3nc2ncn1N1CCCCC1	-	-	-	-	-	-	.	.
CCN(Cc1ccccc1)C(=O)Cn1cc2c(n1)CCCC2	10	-	-	-	-	-	-	-
c1coc(-c2nnc3sc(Cc4cccs4)nn23)c1	20.2	-	-	-	-	-	-	-
COc1cccc(/C=N/NC(=O)CSc2ccccc2C)c1O	-	-	-	-	-	-	.	.
COc1ccc(NC(=O)C2=CC(c3ccco3)=NS(=O)(=O)N2C)cc1	-	-	-	-	-	-	.	.
O=C(/C=C/c1cccs1)c1ccc([N+](=O)[O-])cc1	-	-	-	-	-	-	.	.
CCn1c(=O)cc(OCC(=O)NCc2ccco2)c2ccccc21	12	-	-	-	-	-	-	-
Cc1cccc(-c2cccc3c4c([nH]c23)[C@@H]2C[C@H](N(C)C(=O)Nc3ccccc3)[C@H]([C@H](C)O)C(=O)N2CC4)c1	-	-	-	-	-	-	.	.
CC(=O)C(N=Nc1ccccc1)(Sc1nnc(-c2ccccc2)n1-c1ccccc1)C(=O)Nc1ccccc1 (centres undefined)	-	-	-	-	-	-	.	.
O=C(c1ccc(Cl)cc1)C1CCN(c2ncnc3sccc23)CC1	-	-	-	-	-	-	.	.
CC(=O)NC1c2ccccc2C(=O)N1Cc1ccccc1 (centres undefined)	11	-	-	-	-	-	-	-
COc1ccc(C(c2nnnn2C(C)(C)C)N2CCN(C/C=C/c3ccccc3)CC2)cc1 (centres undefined)	11	-	-	-	-	-	-	-

Compound activity deposited in PubChem by The Scripps Research Institute Molecular Screening Center.
